In ChEMBL document CHEMBL3396952, “Structural and biological evaluation of a novel series of benzimidazole inhibitors of Francisella tularensis enoyl-ACP reductase (FabI)” (Bioorg Med Chem Lett, 2015):
Values after ≈ are worked out from the molar mass of the structure shown.

What was measured:
[1] = Inhibition of N-terminus His-tagged Francisella tularensis subsp. Tularensis Schu4 Fab1 expressed in Escherichia coli […] (DE3) cells assessed as conversion of crotonyl-CoA and NADH to butyryl-CoA and NAD+ preincubated for 30 mins by fluorescence analysis; parameters: species or system Francisella tularensis subsp. tularensis SCHU S4
Method in brief: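 Experimental Ki came from varying crotonyl-CoA against inhibitor concentration at saturating NADH (200 µM). Calculated Ki used Cheng-Prusoff, IC50 = Ki(1+[S]/Km), with [S]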

[2] = tested on: Francisella tularensis; assay: Antimicrobial activity against Francisella tularensis Utah 112 measured after overnight incubation by microdilution method; type: functional
[3] = tested on: Staphylococcus aureus; assay: Antimicrobial activity against methicillin-resistant Staphylococcus aureus ATCC 43300 measured after overnight incubation by microdilution method; type: functional
[4] = tested on: Escherichia coli; assay: Antimicrobial activity against wild-type Escherichia coli BW25113 measured after overnight incubation by microdilution method; type: functional
[5] = tested on: Escherichia coli; assay: Antimicrobial activity against TolC-deficient Escherichia coli measured after overnight incubation by microdilution method; type: functional
[6] = tested on: Staphylococcus aureus; assay: Antimicrobial activity against Staphylococcus aureus ATCC 29213 measured after overnight incubation by microdilution method; type: functional

Compound | IC50 [1] [nM] | MIC [2] [µg/mL] | MIC [3] [µg/mL] | MIC [4] [µg/mL] | MIC [5] [µg/mL] | MIC [6] [µg/mL] | MBC [2] [µg/mL] | MBC [6] [µg/mL] | MBC [3] [µg/mL] | MBC [5] [µg/mL] | Ki [1] [nM]
Cc1cc2ncn(Cc3ccc(Cl)c(Cl)c3)c2cc1C | 300 | 7.8 (≈ 25.6 µM) | 50 (≈ 164 µM) | > 200 | 6.25 (≈ 20.5 µM) | – | – | – | – | – | –
Cc1cc2ncn(C(C)c3ccc(Cl)c(Cl)c3)c2cc1C (stereo not given) | 370 | > 12.5 | 12.5 (≈ 39.2 µM) | > 12.5 | 6.3 (≈ 19.7 µM) | 12.5 (≈ 39.2 µM) | – | – | – | – | –
CC(c1ccc(Cl)c(Cl)c1)n1cnc2cc3c(cc21)CCC3 (stereo not given) | 18 | 3.9 (≈ 11.8 µM) | 6.3 (≈ 19 µM) | > 12.5 | 3.1 (≈ 9.36 µM) | 5.5 (≈ 16.6 µM) | 9.4 (≈ 28.4 µM) | > 25 | 12.5 (≈ 37.7 µM) | 12.5 (≈ 37.7 µM) | –
CC(c1ccc(Cl)c(Cl)c1)n1cnc2cc3c(cc21)CCCC3 (stereo not given) | 14 | 3.1 (≈ 8.98 µM) | 3.1 (≈ 8.98 µM) | > 12.5 | – | 3.1 (≈ 8.98 µM) | 25 (≈ 72.4 µM) | 25 (≈ 72.4 µM) | 25 (≈ 72.4 µM) | 12.5 (≈ 36.2 µM) | –
CC(c1ccc(Cl)c(Cl)c1)n1cnc2cc3c(cc21)CC(C)(C)C3 (stereo not given) | 240 | > 12.5 | 4.7 (≈ 13.1 µM) | > 12.5 | > 12.5 | 4.7 (≈ 13.1 µM) | – | > 12.5 | > 12.5 | > 25 | –
CC(c1ccc(Cl)c(Cl)c1)n1cnc2cc3c(cc21)COC3 (stereo not given) | 890 | > 12.5 | > 12.5 | > 12.5 | > 12.5 | > 12.5 | – | – | – | – | –
COc1ccc(Cn2cnc3cc4c(cc32)CCC4)cc1C | 5 | 5.5 (≈ 18.8 µM) | > 12.5 | > 12.5 | 12.5 (≈ 42.8 µM) | > 12.5 | 12.5 (≈ 42.8 µM) | – | – | – | –
COc1ccc(Cn2cnc3cc4c(cc32)CCCC4)cc1C | 140 | 3.1 (≈ 10.1 µM) | 12.5 (≈ 40.8 µM) | > 12.5 | 4.7 (≈ 15.3 µM) | 6.3 (≈ 20.6 µM) | 6.3 (≈ 20.6 µM) | 25 (≈ 81.6 µM) | – | 9.4 (≈ 30.7 µM) | 130
COc1ccc(Cn2cnc3cc4c(cc32)CCCC4)cc1OC | 1360 | > 12.5 | > 12.5 | > 12.5 | > 12.5 | > 12.5 | – | – | – | – | 1430
c1cc2c(cc1Cn1cnc3cc4c(cc31)CCCC4)OCO2 | 320 | 4.7 (≈ 15.3 µM) | 6.3 (≈ 20.6 µM) | > 12.5 | 9.4 (≈ 30.7 µM) | 4.7 (≈ 15.3 µM) | 18.8 (≈ 61.4 µM) | > 25 | > 25 | 25 (≈ 81.6 µM) | 330
